Data set [1] can be described thus: Partition coefficient in an aqueous 1-octanol buffer system by the shake-flask method. In kind it is physicochemical. The settings on record: 1-octanol/aqueous buffer. The gist of the method: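 LogP_app by shake-flask in aqueous buffer/1-octanol at pH 7.4 (ionic strength 0.10 M NaCl), 23±1.0 °C. Aqueous-phase compound concentration measured spectrophotometrically; values are means of duplicate determinations run in triplicate.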

For data set [2], the target named is Serotonin 3 (5-HT3) receptor. The data set is described as follows: Binding affinity for 5-HT3 receptor of NG108-15 cells using [3H]GR-65630. The format is cell-based. The gist of the method: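 Competition binding against 1 nM [3H]GR65630 (84.2 Ci/mmol; KD 0.7 nM); nonspecific binding defined with […]. Incubation 30 min at room temperature, then filtration on presoaked glass fiber filters, ice-cold buffer wash, scintillation counting. Log concentration vs percent inhibition fitted by nonlinear least squares assuming 100% maximal inhibition; Ki from IC50 via Cheng-Prusoff.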

The record followed here is ChEMBL document CHEMBL1136652, “Conformationally-restricted analogues and partition coefficients of the 5-HT3 serotonin receptor ligands meta-chlorophenylbiguanide (mCPBG) and meta-chlorophenylguanidine (mCPG)” (Bioorg Med Chem Lett, 2003).

Bounds are passed on as bounds.

By logD is commonly meant lipophilicity at a set pH, counting ionised and neutral species. A low value points to a more hydrophilic compound. One may read the Ki as a dissociation constant, usually derived from enzyme kinetics or from competition with a known ligand. Low readings indicate a stronger hold on the target, high ones a looser hold on the target.

For the compound `N=C(N)Nc1cc(Cl)c(Cl)c(Cl)c1`, the logD in data set [1] worked out at 1.16.

Take `Nc1ncnc(Nc2ccc3ccccc3c2)n1`: the Ki in data set [2] was above 10 µM.

`NC(N)=Nc1cccc(Cl)c1` gave a logD in data set [1] of -0.64.

On to `CC1(C)N=C(N)N=C(N)N1c1cccc(Cl)c1`, for which, in data set [2], the Ki was above 10 µM.

In turn, `N=C(N)NC(=N)Nc1ccccc1` [PHENYL BIGUANIDE] yielded a logD in data set [1] of -1.17.

For `NC1=Nc2cc(Cl)ccc2CN1`, in data set [2], affinity was put at a Ki of 0.034 µM.

With `N=C(N)NC(=N)Nc1cccc(Cl)c1`, the pH-dependent lipophilicity (logD) in data set [1] was -0.38.

Take `N=C(N)Nc1ccccc1` [PHENYLGUANIDINE]: the logD in data set [1] is -1.32.

In data set [1], `N=C(N)NC(=N)Nc1cc(Cl)c(Cl)c(Cl)c1` returned a logD of 1.47.

Consider `Nc1ncnc(Nc2ccccc2)n1` [AMANOZINE], for which, in data set [2], the Ki is above 10 µM.

As to `Nc1nc2ccc(Cl)cc2[nH]1`, in data set [2], the affinity, expressed as Ki, was 0.725 µM.

In data set [2], `CC1N=C(N)N=C(N)N1c1cccc(Cl)c1` (stereo not given) displayed a Ki above 10 µM.

`Nc1ncnc(Nc2cccc(Cl)c2)n1` had a Ki in data set [2] above 10 µM.

`Nc1nccc(Nc2cccc(Cl)c2)n1` had a Ki in data set [2] of 1.46 µM.

On to `Nc1nc(Nc2cccc(Cl)c2)n[nH]1`, for which the Ki in data set [2] is above 10 µM.
